Active and inactive are the calls of the source. The rule behind the calls is not given here.
Assays:
Rattus norvegicus [1] = species: Rattus norvegicus; experiment: Inhibition of rat recombinant C-terminal His-tagged calpain-2 expressed in Escherichia coli BL21(DE3) assessed as cleavage of (EDANS)-EPLFAERK-(DABCYL) at 100 uM in presence of CaCl2 by fluorescence spectrometer relative to control
[2] = biological target: Procathepsin L (Homo sapiens) (UniProt P07711); experiment: Inhibition of human liver cathepsin L assessed as cleavage of Z-FR-AMC at 100 uM by fluorescence spectrometer
Chain of Procathepsin L (Homo sapiens) (P07711 114-333 limits assumed): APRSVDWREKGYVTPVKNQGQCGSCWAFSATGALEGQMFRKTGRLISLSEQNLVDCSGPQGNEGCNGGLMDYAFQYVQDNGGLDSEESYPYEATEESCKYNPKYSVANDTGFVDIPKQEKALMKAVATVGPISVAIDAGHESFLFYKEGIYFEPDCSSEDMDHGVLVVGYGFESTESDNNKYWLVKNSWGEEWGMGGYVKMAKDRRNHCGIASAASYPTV

Rattus norvegicus [3] = species: Rattus norvegicus; experiment: Inhibition of rat calpain-1 assessed as cleavage of (EDANS)-EPLFAERK-(DABCYL) at 100 uM in presence of CaCl2 by fluorescence spectrometer relative to control
Rattus norvegicus [4] = species: Rattus norvegicus; experiment: Binding affinity to rat recombinant C-terminal His-tagged calpain-2 C105S mutant expressed in Escherichia coli BL21(DE3) at 25 to 50 uM in presence of CaCl2 and trypsin by MALDI-TOFpeptide fingerprinting method
Outline: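 The mixture is exposed to long-wave UV for 2.5 h, with a DMSO control. Photoadducts are tryptically digested and identified by MALDI-TOF mass fingerprinting.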

Papain (Carica papaya) = biological target: T1, Papain (Carica papaya) (UniProt P00784); experiment: Inhibition of papaya papain assessed as cleavage of (EDANS)-EPLFAERK-(DABCYL) at 100 uM by fluorescence spectrometer
T1 sequence (whole entry): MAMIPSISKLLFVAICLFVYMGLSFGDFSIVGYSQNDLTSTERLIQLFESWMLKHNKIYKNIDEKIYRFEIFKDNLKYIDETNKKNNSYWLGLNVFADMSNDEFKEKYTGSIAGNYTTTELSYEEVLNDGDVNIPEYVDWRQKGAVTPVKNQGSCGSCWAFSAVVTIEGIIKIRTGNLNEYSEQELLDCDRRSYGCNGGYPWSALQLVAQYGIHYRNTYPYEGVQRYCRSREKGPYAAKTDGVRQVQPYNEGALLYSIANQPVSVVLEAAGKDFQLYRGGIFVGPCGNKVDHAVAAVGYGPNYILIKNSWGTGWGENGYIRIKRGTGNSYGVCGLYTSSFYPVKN

[5] = Non-competitive inhibition of rat recombinant C-terminal His-tagged calpain-2 expressed in Escherichia coli BL21(DE3) using (EDANS)-EPLFAERK-(DABCYL) as substrate assessed as enzyme/substrate/inhibitor complex in presence of CaCl2 by Michaelis-Menten plot analysis
[6] = Non-competitive inhibition of rat recombinant C-terminal His-tagged calpain-2 expressed in Escherichia coli BL21(DE3) using (EDANS)-EPLFAERK-(DABCYL) as substrate assessed as enzyme/inhibitor complex in presence of CaCl2 by Michaelis-Menten plot analysis
Rattus norvegicus [7] = species: Rattus norvegicus; experiment: Inhibition of rat recombinant calpain-1 protease core expressed in Escherichia coli BL21(DE3) assessed as cleavage of (EDANS)-EPLFAERK-(DABCYL) at 100 uM in presence of CaCl2 by fluorescence spectrometer
Rattus norvegicus [8] = species: Rattus norvegicus; experiment: Activation of rat recombinant calpain-1 protease core expressed in Escherichia coli BL21(DE3) assessed as cleavage of (EDANS)-EPLFAERK-(DABCYL) at 100 uM in presence of CaCl2 by fluorescence spectrometer
[9] = Competitive inhibition of rat recombinant C-terminal His-tagged calpain-2 expressed in Escherichia coli BL21(DE3) using (EDANS)-EPLFAERK-(DABCYL) as substrate assessed as enzyme/inhibitor complex in presence of CaCl2 by Michaelis-Menten plot analysis
[10] = Inhibition of calpain-1 (unknown origin) using H-Glu(Edans)-Pro-Leu-Phe-Ala-Glu-Arg-Lys(Dabcyl)-OH as substrate measured every 13 secs for 1 hr by fluorescence assay
[11] = Competitive inhibition of porcine erythrocyte calpain-2 using Suc-Leu-Tyr-AMC as substrate; parameters: species or system Sus scrofa
[12] = Mixed-type inhibition of rat recombinant C-terminal His-tagged calpain-2 expressed in Escherichia coli BL21(DE3) using (EDANS)-EPLFAERK-(DABCYL) as substrate assessed as enzyme/substrate/inhibitor complex in presence of CaCl2 by Michaelis-Menten plot analysis
[13] = Mixed-type inhibition of rat recombinant C-terminal His-tagged calpain-2 expressed in Escherichia coli BL21(DE3) using (EDANS)-EPLFAERK-(DABCYL) as substrate assessed as enzyme/inhibitor complex in presence of CaCl2 by Michaelis-Menten plot analysis

Compound | inhibition (Rattus norvegicus [1]) | inhibition [2] | inhibition (Rattus norvegicus [3]) | inhibition (Papain (Carica papaya)) | also measured
CC(C)[C@H](NC(=O)C/N=C1\N[C@@H](C)[C@@H](C(=O)NC(C)(C)C)N2CCC[C@H]12)C(=O)N[C@H](CCCN)C(=O)O | 79% | 17% |  |  | 
C[C@H](NC(=O)C/N=C1\N[C@@H](C)[C@@H](C(=O)NC(C)(C)C)N2CCC[C@H]12)C(=O)N[C@H](CCCN)C(=O)O | 66% |  | 54% |  | 
C[C@@H]1N/C(=N\CC(=O)N[C@@H](Cc2ccccc2)C(=O)N[C@H](CCCN)C(=O)O)[C@H]2CCCN2[C@@H]1C(=O)NC(C)(C)C | 39% |  | 28% |  | 
CC(C)C[C@@H]1NC(=O)[C@H](C)NC(=O)CNC(=O)[C@@H]2CCCN2[C@H](C(=O)NC(C)(C)C)[C@H](CSC2CC(=O)N(c3cccc(C(=O)c4ccccc4)c3)C2=O)NC(=O)[C@H](CCCCN)NC1=O (stereo partly specified) | Active |  |  |  | inhibition (Rattus norvegicus [4]): Active
CC(C)C[C@H](NC(=O)C/N=C1\N[C@@H](CSC2CC(=O)N(c3cccc(C(=O)c4ccccc4)c3)C2=O)[C@@H](C(=O)NC(C)(C)C)N2CCC[C@H]12)C(=O)N[C@H](CCCN)C(=O)O (stereo partly specified) | Active |  |  |  | inhibition (Rattus norvegicus [4]): Active
CC(C)C[C@@H](NC(=O)C/N=C1\N[C@@H](C)[C@@H](C(=O)NC(C)(C)C)N2CCC[C@H]12)C(=O)N[C@H](CCCN)C(=O)O | 16% | > 32% | Active | inactive | Ki [5]: 119 µM; Ki [6]: 154 µM; inhibition (Rattus norvegicus [7]): Active
CC[C@H](C)[C@H](NC(=O)C/N=C1\N[C@@H](C)[C@@H](C(=O)NC(C)(C)C)N2CCC[C@H]12)C(=O)N[C@H](CCCN)C(=O)O | 67% |  | 14% |  | 
CC(C)C[C@H](/N=C1\N[C@@H](C)[C@@H](C(=O)NC(C)(C)C)N2CCC[C@H]12)C(=O)N[C@@H](CCCCN)C(=O)NCC(=O)O | > 85% | > 85% | Active | inactive | Activity (Rattus norvegicus [8]): Active; Ki [9]: 12.2 µM
CC[C@H](C)[C@H](NC(C)=O)C(=O)N1CCC[C@H]1C(=O)N1CCC[C@H]1C(=O)N[C@@H](CCCCN)C(=O)N[C@@H](Cc1ccc(O)cc1)C(=O)N[C@H]1CSSC[C@@H](C(N)=O)NC(=O)[C@H](CC(C)C)NC(=O)[C@H](CC(C)C)NC(=O)[C@H](CCC(=O)O)NC1=O |  |  |  |  | Ki [10]: 10.2 µM
CC(C)C[C@@H]1NC(=O)[C@H](C)NC(=O)CNC(=O)[C@@H]2CCCN2[C@H](C(=O)NC(C)(C)C)[C@H](C)NC(=O)[C@H](CCCCN)NC1=O | 84% | > 85% | 45% | inactive | Ki [9]: 16.6 µM; inhibition (Rattus norvegicus [7]): Active
H-DPMSSTYIEELGKREVTIPPKYRELLA-OH |  |  |  |  | Ki [9]: 0.0168 µM; Ki [11]: 8.7 nM
C[C@@H]1NC(=O)[C@H](CCCN)NC(=O)CNC(=O)[C@H](CO)NC(=O)CNC(=O)[C@@H]2CCCN2[C@@H]1C(=O)NC(C)(C)C | 78% | > 85% | 38% | inactive | Activity (Rattus norvegicus [8]): Active; Ki [12]: 45.6 µM; Ki [13]: 20.3 µM

Reference: ChEMBL document CHEMBL3817732, “Rational Design of Calpain Inhibitors Based on Calpastatin Peptidomimetics” (J Med Chem, 2016)
